Experimental findings from ChEMBL document CHEMBL1131596, “Novel potent nonpeptide aminopeptidase N inhibitors with a cyclic imide skeleton” (J Med Chem, 1998) are described below.

In one experiment the target is Aminopeptidase N (Homo sapiens, UniProt P15144). Put plainly: Inhibitory activity against aminopeptidase N assayed by the L-Ala-MCA method.
The target of the next experiment is Dipeptidyl peptidase 4 (Homo sapiens, UniProt P27487). Put plainly: Inhibitory activity against dipeptidyl peptidase IV (DPP- IV). In short, it runs like this: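 Enzymatic activity was measured in intact cells (DPP-IV as a membrane-associated ecto enzyme) using glycyl-L-proline 4-methylcoumaryl-7-amide (Gly-Pro-AMC) as the substrate.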
Chain of Dipeptidyl peptidase 4 (P27487 whole entry): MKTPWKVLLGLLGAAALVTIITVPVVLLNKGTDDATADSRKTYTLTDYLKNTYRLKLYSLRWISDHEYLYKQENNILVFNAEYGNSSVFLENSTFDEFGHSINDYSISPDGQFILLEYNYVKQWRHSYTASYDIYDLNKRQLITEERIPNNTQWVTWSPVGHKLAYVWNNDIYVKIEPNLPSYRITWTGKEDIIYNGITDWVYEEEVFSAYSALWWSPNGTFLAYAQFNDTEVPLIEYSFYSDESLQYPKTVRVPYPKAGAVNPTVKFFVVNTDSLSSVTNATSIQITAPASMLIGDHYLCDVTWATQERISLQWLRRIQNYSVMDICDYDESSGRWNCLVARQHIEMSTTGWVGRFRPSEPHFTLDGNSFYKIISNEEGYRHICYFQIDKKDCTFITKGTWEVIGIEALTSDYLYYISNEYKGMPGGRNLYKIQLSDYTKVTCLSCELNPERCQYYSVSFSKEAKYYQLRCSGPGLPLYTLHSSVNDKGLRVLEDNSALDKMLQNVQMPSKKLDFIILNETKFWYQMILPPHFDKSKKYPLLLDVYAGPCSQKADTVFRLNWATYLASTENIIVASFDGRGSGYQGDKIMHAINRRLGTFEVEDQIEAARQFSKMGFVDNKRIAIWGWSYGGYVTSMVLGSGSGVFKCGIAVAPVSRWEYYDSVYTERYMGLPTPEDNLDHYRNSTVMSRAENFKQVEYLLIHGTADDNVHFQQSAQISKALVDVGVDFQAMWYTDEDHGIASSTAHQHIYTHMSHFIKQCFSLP

Chain of Aminopeptidase N (P15144 whole entry): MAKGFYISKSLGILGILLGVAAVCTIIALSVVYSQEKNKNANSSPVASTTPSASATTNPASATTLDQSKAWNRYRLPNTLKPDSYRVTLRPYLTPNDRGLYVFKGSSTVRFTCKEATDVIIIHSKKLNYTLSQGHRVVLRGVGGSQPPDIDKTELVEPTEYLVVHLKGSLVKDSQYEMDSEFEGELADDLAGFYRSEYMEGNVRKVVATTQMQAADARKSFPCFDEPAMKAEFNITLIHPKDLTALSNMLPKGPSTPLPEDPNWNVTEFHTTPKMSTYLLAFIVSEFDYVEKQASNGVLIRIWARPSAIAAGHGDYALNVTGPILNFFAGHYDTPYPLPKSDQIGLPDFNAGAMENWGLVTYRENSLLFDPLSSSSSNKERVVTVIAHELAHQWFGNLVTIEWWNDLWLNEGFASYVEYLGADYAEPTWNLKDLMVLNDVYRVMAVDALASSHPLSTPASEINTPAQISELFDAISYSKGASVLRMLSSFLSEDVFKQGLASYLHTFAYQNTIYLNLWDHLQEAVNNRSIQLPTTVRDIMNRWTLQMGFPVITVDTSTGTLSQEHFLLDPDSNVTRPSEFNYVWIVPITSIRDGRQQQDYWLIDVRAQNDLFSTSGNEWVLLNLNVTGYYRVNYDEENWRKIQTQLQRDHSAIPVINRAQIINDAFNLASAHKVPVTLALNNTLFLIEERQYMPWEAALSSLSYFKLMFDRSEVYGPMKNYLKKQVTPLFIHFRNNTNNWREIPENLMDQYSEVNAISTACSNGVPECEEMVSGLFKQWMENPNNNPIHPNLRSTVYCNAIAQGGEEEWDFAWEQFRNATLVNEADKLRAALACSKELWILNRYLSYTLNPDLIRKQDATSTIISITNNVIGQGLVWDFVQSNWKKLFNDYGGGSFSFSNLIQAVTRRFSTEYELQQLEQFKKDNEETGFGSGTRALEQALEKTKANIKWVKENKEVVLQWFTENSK

Regarding `Cc1cc(C)cc(N2C(=O)Cc3ccccc3C2=O)c1`, the values for the IC50 at Aminopeptidase N and against Dipeptidyl peptidase 4 were 23.4 µM and over 377 µM, respectively. `Cc1cccc(C)c1N1C(=O)c2ccccc2C1=O`: the IC50 (as a rule, the midpoint of a concentration-inhibition curve) against Aminopeptidase N was over 398 µM. As to `CCc1cccc(CC)c1N1C(=O)c2ccc([N+](=O)[O-])cc2C1=O`, the IC50 at Aminopeptidase N and against Dipeptidyl peptidase 4 was over 308 µM in each case. Consider `CSc1ccccc1N1C(=O)Cc2ccccc2C1=O`, for which the IC50 against Aminopeptidase N was 3.18 µM; at Dipeptidyl peptidase 4, over 353 µM. On Aminopeptidase N, `CC(C)c1cccc(C(C)C)c1N1C(=O)c2ccccc2C1=O` showed a half-maximal inhibitory concentration (IC50) of over 325 µM.

Regarding `CCCCC[C@H](CC(=O)NO)C(=O)N[C@H](C(=O)N1CCC[C@H]1CO)C(C)C` [ACTINONIN], the values for the IC50 against Aminopeptidase N and against Dipeptidyl peptidase 4 were 0.83 µM and over 259 µM, respectively. At Aminopeptidase N, `CC(C)c1cccc(C(C)C)c1N1C(=O)c2cc3ccccc3cc2C1=O` yielded a half-maximal inhibitory concentration (IC50) of over 280 µM. On to `Cc1cccc(C)c1N1C(=O)Cc2ccccc2C1=O`, for which the IC50 at Aminopeptidase N is 157 µM; on Dipeptidyl peptidase 4, over 377 µM. For the compound `CC(C)C[C@H](NC(=O)C(O)[C@H](N)Cc1ccccc1)C(=O)O` (single isomer, unassigned) [UBENIMEX], the half-inhibitory concentration (IC50) against Dipeptidyl peptidase 4 is over 324 µM. `O=C([C@@H]1CCCN1)N1CCC[C@H]1B(O)O`: the IC50 was over 472 µM against Aminopeptidase N and 86.3 µM against Dipeptidyl peptidase 4. Take `Cc1cccc(C)c1N1C(=O)c2cccc(N)c2C1=O`: the concentration for half-maximal inhibition (IC50) against Aminopeptidase N and against Dipeptidyl peptidase 4 was over 376 µM each time. For `CC(C)c1cccc(C(C)C)c1N1C(=O)c2cccc(O)c2C1=O`, 43.6 µM corresponded to half-maximal inhibition on Dipeptidyl peptidase 4 (IC50). Take `CC(C)c1cccc(C(C)C)c1N1C(=O)Cc2ccccc2C1=O`: the IC50 was 10.9 µM against Aminopeptidase N and over 311 µM against Dipeptidyl peptidase 4. As for `CC(C)c1ccc(N2C(=O)Cc3ccccc3C2=O)cc1`, the IC50 at Aminopeptidase N and at Dipeptidyl peptidase 4 was over 358 µM in each case. At Dipeptidyl peptidase 4, `Cc1cccc(C)c1N1C(=O)c2ccc(O)cc2C1=O` showed an IC50 of 74.1 µM. As for `Cc1ccc(C)c(N2C(=O)Cc3ccccc3C2=O)c1`, the IC50 against Aminopeptidase N is 60.3 µM; against Dipeptidyl peptidase 4, over 377 µM. On Dipeptidyl peptidase 4, `CC(C)c1cccc(C(C)C)c1N1C(=O)c2ccc(O)cc2C1=O` showed an IC50 of 65.9 µM.

Consider `CC(C)c1ccccc1N1C(=O)Cc2ccccc2C1=O`, for which the half-inhibitory concentration (IC50) at Aminopeptidase N is 194 µM; at Dipeptidyl peptidase 4, over 358 µM. As to `CC(C)c1cccc(C(C)C)c1N1C(=O)c2ccc([N+](=O)[O-])cc2C1=O`, at Aminopeptidase N, the IC50 was over 284 µM. As for `Cc1ccc(N2C(=O)Cc3ccccc3C2=O)c(C)c1`, the 50% inhibitory concentration (IC50) was 187 µM against Aminopeptidase N and over 377 µM on Dipeptidyl peptidase 4. With `CCc1ccccc1N1C(=O)Cc2ccccc2C1=O`, the results for the half-maximal inhibitory concentration (IC50) at Aminopeptidase N and against Dipeptidyl peptidase 4 were 67.1 µM and over 377 µM, respectively. For `COc1ccccc1N1C(=O)Cc2ccccc2C1=O`, the IC50 was 110 µM at Aminopeptidase N and over 374 µM against Dipeptidyl peptidase 4. As to `Cc1cccc(C)c1N1C(=O)c2cccc(O)c2C1=O`, the IC50 on Aminopeptidase N is 265 µM. On Dipeptidyl peptidase 4, `CCc1cccc(CC)c1N1C(=O)c2ccc(O)cc2C1=O` had a half-maximal inhibitory concentration (IC50) of 43.3 µM. `O=C1Cc2ccccc2C(=O)N1c1c(Cl)cccc1Cl`: the figures for the half-maximal inhibitory concentration (IC50) against Aminopeptidase N and at Dipeptidyl peptidase 4 were 144 µM and over 327 µM, respectively. With `CCc1cccc(CC)c1N1C(=O)c2ccccc2C1=O`, the results for the 50% inhibitory concentration (IC50) on Aminopeptidase N and at Dipeptidyl peptidase 4 were 303 µM and over 358 µM, respectively.

For the compound `Cc1cccc(N2C(=O)Cc3ccccc3C2=O)c1C`, the half-inhibitory concentration (IC50) against Aminopeptidase N is 113 µM; against Dipeptidyl peptidase 4 it was over 377 µM. Take `CC(C)c1cccc(C(C)C)c1N1C(=O)c2ccc(N)cc2C1=O`: the concentration for half-maximal inhibition (IC50) at Dipeptidyl peptidase 4 was 251 µM. `CC(C)c1cccc(C(C)C)c1N1C(=O)c2cccc([N+](=O)[O-])c2C1=O` came in with an IC50 against Aminopeptidase N of over 284 µM. `O=C1Cc2ccccc2C(=O)N1c1ccccc1`: the IC50 was 395 µM at Aminopeptidase N and over 421 µM at Dipeptidyl peptidase 4. Compound `CC(C)c1cccc(C(C)C)c1N1C(=O)c2cccc(N)c2C1=O` showed a 50% inhibitory concentration (IC50) against Aminopeptidase N of 20.8 µM.

`CCc1cccc(CC)c1N1C(=O)Cc2ccccc2C1=O`: the IC50 on Dipeptidyl peptidase 4 is over 341 µM.

The compound `Cc1cccc(C)c1N1C(=O)c2ccc(N)cc2C1=O` showed an IC50 against Dipeptidyl peptidase 4 of 87.9 µM.
